Data from ChEMBL document CHEMBL1177821, “Structure-activity relationships and hepatic safety risks of thiazole agonists of the thrombopoietin receptor” (Bioorg Med Chem Lett, 2010).
Activity calls are given as the source filed them. No cut-off for these calls is given here.

Columns and labels:
Rattus norvegicus [1] = test: Toxicity in rat assessed as elevation of AST level at 50 mg/kg, po; type: organism-based; set-up: dose 50 mg/kg, route oral; details: in vivo
In short: (§1)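 Single oral doses of 50, 250 or 500 mg/kg given to rats, each study with its own control group. Mean serum AST and ALT (IU/L) measured. Histopathology of liver also examined.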

Rattus norvegicus [2] = test: Toxicity in rat assessed as elevation of AST level at 250 mg/kg, po; type: organism-based; set-up: dose 250 mg/kg, route oral; details: in vivo; in short: as §1
Rattus norvegicus [3] = test: Toxicity in rat assessed as elevation of AST level at 500 mg/kg, po; type: organism-based; set-up: dose 500 mg/kg, route oral; details: in vivo; in short: as §1
Rattus norvegicus [4] = test: Toxicity in rat assessed as elevation of ALT level at 50 mg/kg, po; type: organism-based; set-up: dose 50 mg/kg, route oral; details: in vivo; in short: as §1
Rattus norvegicus [5] = test: Toxicity in rat assessed as elevation of ALT level at 250 mg/kg, po; type: organism-based; set-up: dose 250 mg/kg, route oral; details: in vivo; in short: as §1
Rattus norvegicus [6] = test: Toxicity in rat assessed as elevation of ALT level at 500 mg/kg, po; type: organism-based; set-up: dose 500 mg/kg, route oral; details: in vivo; in short: as §1
[7] = Cmax in rat at 50 mg/kg, po; type: ADME, organism-based; set-up: dose 50 mg/kg, route oral; details: in vivo
In short: (§2)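 Rats given single oral doses of 50, 250 or 500 mg/kg, with a separate vehicle control group in each study. Mean Cmax (µg/mL) and mean AUC0–24 (µg h/mL) taken as total (bound plus unbound) plasma concentrations.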

[8] = AUC (0 to 24 hrs) in rat at 50 mg/kg, po; type: ADME, organism-based; set-up: time < 24 hr, dose 50 mg/kg, route oral; details: plasma; in short: as §2
[9] = Cmax in rat at 250 mg/kg, po; type: ADME, organism-based; set-up: dose 250 mg/kg, route oral; details: in vivo; in short: as §2
[10] = AUC (0 to 24 hrs) in rat at 250 mg/kg, po; type: ADME, organism-based; set-up: time < 24 hr, dose 250 mg/kg, route oral; details: plasma; in short: as §2
[11] = Cmax in rat at 500 mg/kg, po; type: ADME, organism-based; set-up: dose 500 mg/kg, route oral; details: in vivo; in short: as §2
[12] = AUC (0 to 24 hrs) in rat at 500 mg/kg, po; type: ADME, organism-based; set-up: time < 24 hr, dose 500 mg/kg, route oral; details: plasma; in short: as §2
Mus musculus [13] = organism: Mus musculus; test: Increase of platelets level in human TPO receptor transgenic mouse measured after 6 days; type: functional, organism-based
In short: (§3)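 Human TPO receptor transgenic mice (knock-out/human knock-in of receptor exons 8–10, spanning the transmembrane domain) and wild-type mice given compound on days 0 and 1. Platelets counted on day 6.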

Rattus norvegicus [14] = test: Toxicity in rat assessed as histopathological changes at 10 to 150 mg/kg, po after 4 days; type: organism-based; set-up: dose 10-150 mg/kg, route oral; details: in vivo, 96 h
In short: (§4)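 Rats dosed orally once daily for four days at 10, 50 or 150 mg/kg, four animals per dose. Clinical pathology including ALT and bilirubin checked on days 1 and 5. Histopathology examined.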

Rattus norvegicus [15] = test: Toxicity in rat assessed as change in clinical pathology at 10 to 150 mg/kg, po after 4 days; type: organism-based; set-up: dose 10-150 mg/kg, route oral; details: in vivo, 96 h; in short: as §4
Mus musculus [16] = organism: Mus musculus; test: Increase of platelets level in mouse measured after 6 days; type: functional, organism-based; in short: as §3
Thrombopoietin receptor = target: T1, Thrombopoietin receptor (Homo sapiens, UniProt P40238); test: Agonist activity at human TPO receptor expressed in murine BaF3 cells
T1 sequence (P40238 whole entry): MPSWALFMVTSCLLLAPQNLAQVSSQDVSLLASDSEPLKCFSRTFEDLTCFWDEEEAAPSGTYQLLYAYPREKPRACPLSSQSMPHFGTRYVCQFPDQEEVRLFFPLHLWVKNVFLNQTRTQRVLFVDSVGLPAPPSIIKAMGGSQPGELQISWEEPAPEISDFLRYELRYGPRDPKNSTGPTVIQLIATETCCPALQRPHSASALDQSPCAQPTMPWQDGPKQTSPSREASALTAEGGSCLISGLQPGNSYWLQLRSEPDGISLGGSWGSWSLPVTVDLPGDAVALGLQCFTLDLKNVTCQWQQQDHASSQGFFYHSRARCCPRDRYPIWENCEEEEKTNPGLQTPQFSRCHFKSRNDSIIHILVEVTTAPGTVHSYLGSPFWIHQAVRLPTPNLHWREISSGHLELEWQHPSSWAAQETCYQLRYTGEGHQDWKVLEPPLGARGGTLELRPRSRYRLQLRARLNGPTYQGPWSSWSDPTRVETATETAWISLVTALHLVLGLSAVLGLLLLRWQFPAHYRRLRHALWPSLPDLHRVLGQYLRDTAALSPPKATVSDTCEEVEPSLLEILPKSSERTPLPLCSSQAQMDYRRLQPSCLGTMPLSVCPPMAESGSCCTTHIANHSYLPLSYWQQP

O=C(Nc1nc(-c2cccc(C(F)(F)F)c2F)cs1)c1cnc(N2CCC(C(=O)O)CC2)c(Cl)c1
Activity (Rattus norvegicus [1]): 1937 IU/L
Activity (Rattus norvegicus [2]): 2952 IU/L
Activity (Rattus norvegicus [3]): 3495 IU/L
Activity (Rattus norvegicus [4]): 442 IU/L
Activity (Rattus norvegicus [5]): 450 IU/L
Activity (Rattus norvegicus [6]): 579 IU/L
Cmax [7]: 20000 ng/mL
AUC(0-t) at 24 h [8]: 84 µg·h/mL
Cmax [9]: 48000 ng/mL
AUC(0-t) at 24 h [10]: 832 µg·h/mL
Cmax [11]: 84000 ng/mL
AUC(0-t) at 24 h [12]: 1490 µg·h/mL
EC50 (Mus musculus [13]): 27 µg·h/mL
Activity (Rattus norvegicus [14]): Non-toxic
Activity (Rattus norvegicus [15]): Non-toxic
Activity (Mus musculus [16]): inactive

Cc1sc(NC(=O)c2cnc(N3CCC(C(=O)O)CC3)c(Cl)c2)nc1-c1ccc(F)c(C(F)(F)F)c1
EC50 (Thrombopoietin receptor): 66 nM

O=C(Nc1nc(-c2ccc(Cl)c(Cl)c2)c(F)s1)c1cnc(N2CCC(C(=O)O)CC2)c(Cl)c1
EC50 (Thrombopoietin receptor): > 1000 nM

CCCCc1cc(-c2nc(NC(=O)c3cnc(N4CCC(C(=O)O)CC4)c(Cl)c3)sc2F)ccc1F
EC50 (Thrombopoietin receptor): 220 nM

CCc1sc(NC(=O)c2cnc(N3CCC(C(=O)O)CC3)c(Cl)c2)nc1-c1ccc(F)c(C(F)(F)F)c1
EC50 (Thrombopoietin receptor): 160 nM

O=C(Nc1nc(-c2ccc(F)c(Br)c2)c(F)s1)c1cnc(N2CCC(C(=O)O)CC2)c(Cl)c1
EC50 (Thrombopoietin receptor): 670 nM

O=C(Nc1nc(-c2cccc(C(F)(F)F)c2F)c(F)s1)c1cnc(N2CCC(C(=O)O)CC2)c(Cl)c1
EC50 (Thrombopoietin receptor): 702 nM

O=C(Nc1nc(-c2ccc(F)c(C(F)(F)F)c2)c(F)s1)c1cnc(N2CCC(C(=O)O)CC2)c(Cl)c1
EC50 (Mus musculus [13]): 7 µg·h/mL
Activity (Rattus norvegicus [14]): Non-toxic
Activity (Rattus norvegicus [15]): Non-toxic
Activity (Mus musculus [16]): inactive
EC50 (Thrombopoietin receptor): 89 nM

CCOCc1cc(-c2nc(NC(=O)c3cnc(N4CCC(C(=O)O)CC4)c(Cl)c3)sc2F)ccc1F
EC50 (Thrombopoietin receptor): > 970 nM

O=C(Nc1nc(-c2ccc(F)c(C(F)(F)F)c2)ns1)c1cnc(N2CCC(C(=O)O)CC2)c(Cl)c1
EC50 (Thrombopoietin receptor): 574 nM

O=C(Nc1nc(-c2ccc(F)c(OC(F)(F)F)c2)c(F)s1)c1cnc(N2CCC(C(=O)O)CC2)c(Cl)c1
EC50 (Thrombopoietin receptor): 620 nM

O=C(Nc1nc(-c2ccc(F)c(C(F)(F)F)c2)cs1)c1cnc(N2CCC(C(=O)O)CC2)c(Cl)c1
EC50 (Thrombopoietin receptor): 100 nM

CC(C)Cc1cc(-c2nc(NC(=O)c3cnc(N4CCC(C(=O)O)CC4)c(Cl)c3)sc2F)ccc1F
EC50 (Thrombopoietin receptor): 58 nM

O=C(Nc1nc(-c2ccc(F)c(Cl)c2)c(F)s1)c1cnc(N2CCC(C(=O)O)CC2)c(Cl)c1
EC50 (Thrombopoietin receptor): 480 nM

N#Cc1sc(NC(=O)c2cnc(N3CCC(C(=O)O)CC3)c(Cl)c2)nc1-c1ccc(F)c(C(F)(F)F)c1
EC50 (Thrombopoietin receptor): > 898 nM

CCCc1sc(NC(=O)c2cnc(N3CCC(C(=O)O)CC3)c(Cl)c2)nc1-c1ccc(F)c(C(F)(F)F)c1
EC50 (Thrombopoietin receptor): 130 nM

O=C(Nc1nc(-c2ccc(F)c(C(F)(F)F)c2)c(Cl)s1)c1cnc(N2CCC(C(=O)O)CC2)c(Cl)c1
EC50 (Thrombopoietin receptor): 86 nM

O=C(Nc1ccn(-c2cccc(C(F)(F)F)c2F)n1)c1cnc(N2CCC(C(=O)O)CC2)c(Cl)c1
EC50 (Thrombopoietin receptor): > 811 nM

O=C(Nc1nc(-c2ccc(F)c(OCC(F)(F)F)c2)c(F)s1)c1cnc(N2CCC(C(=O)O)CC2)c(Cl)c1
EC50 (Thrombopoietin receptor): 950 nM
